According to ChEMBL document CHEMBL1143230, “5-Substituted 2-aminothiophenes as A1 adenosine receptor allosteric enhancers” (Bioorg Med Chem, 2008):

How the values were obtained:
Conditions in all cases: CHO-K1
[1] = biological target: T1, Adenosine receptor A1 (Homo sapiens) (UniProt P30542); assay: Activity at human adenosine A1 receptor expressed in CHOK1 cells assessed as agonist-receptor ternary complex remaining by […]; assay type: functional, cell-based
T1 sequence (whole entry): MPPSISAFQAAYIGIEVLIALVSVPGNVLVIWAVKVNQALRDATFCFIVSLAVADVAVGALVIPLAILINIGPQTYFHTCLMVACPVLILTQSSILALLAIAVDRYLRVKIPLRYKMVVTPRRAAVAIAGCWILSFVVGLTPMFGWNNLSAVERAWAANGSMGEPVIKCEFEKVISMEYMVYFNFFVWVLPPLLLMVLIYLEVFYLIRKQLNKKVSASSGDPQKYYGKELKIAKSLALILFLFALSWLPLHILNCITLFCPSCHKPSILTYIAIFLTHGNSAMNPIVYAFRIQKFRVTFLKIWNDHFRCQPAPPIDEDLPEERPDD
How it was run: (§1)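 Membranes from CHO-K1 cells stably expressing hA1AR, 10 ug protein. Phase 2: vehicle or enhancer for 30 min. Phase 3: 100 uM BW-1433 plus 25 uM GTPgammaS for 10 min. Score = % specific binding remaining. ED50 and maximal score from hyperbolic fit over 0.1–50 uM, N = 2–3.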

[2] = biological target: T1, Adenosine receptor A1 (Homo sapiens); assay: Activity at human adenosine A1 receptor expressed in CHOK1 cells assessed as agonist-receptor ternary complex remaining by […] after 10 mins; assay type: functional, cell-based; set-up: concentration or dose not given beside the values; how it was run: as §1
[3] = biological target: T1, Adenosine receptor A1 (Homo sapiens); assay: Displacement of [3H]CPX from human adenosine A1 receptor expressed in CHOK1 cells at 10 uM relative to control; assay type: cell-based
How it was run: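 Membranes from CHO-K1 cells expressing human A1 receptor, resuspended at 400 ug/mL in HE buffer with 1 U/mL adenosine deaminase. Incubated with [3H]CPX (2 nM in the added buffer) and 10 uM enhancer (final) for 90 min at room temperature. Non-specific binding defined with 100 uM NECA. Filtration, scintillation counting, triplicate, expressed as % inhibition versus control binding.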

| SMILES | ED50 [1] [µM] | Activity [2] [%] | inhibition [3] [%] |
| --- | --- | --- | --- |
| CCOC(=O)c1c(N)sc(-c2cccc(C(C)=O)c2)c1-c1cccc(C(F)(F)F)c1 | > 10 | 14.4 | 68.9 |
| CCOC(=O)c1c(N)sc(-c2ccc(OC)cc2)c1-c1cccc(C(F)(F)F)c1 | > 10 | 17.5 | 81.5 |
| CCOC(=O)c1c(N)sc(-c2ccc(-c3ccncc3)cc2)c1-c1cccc(C(F)(F)F)c1 | > 10 | 0 | 91 |
| Nc1sc(Cl)c(-c2cccc(C(F)(F)F)c2)c1C(=O)c1ccccc1 | > 10 | 22.2 | 87.1 |
| Nc1sc(-c2ccc([N+](=O)[O-])cc2)c(-c2cccc(C(F)(F)F)c2)c1C(=O)c1ccccc1 | > 10 | 23.7 | 34.8 |
| COc1ccc(-c2sc(N)c(C(=O)c3ccccc3)c2-c2cccc(C(F)(F)F)c2)cc1 | > 10 | 7.4 | 65.2 |
| CCOC(=O)c1c(N)sc(-c2ccc([N+](=O)[O-])cc2)c1-c1cccc(C(F)(F)F)c1 | > 10 | 10.3 | 71.4 |
| CCOC(=O)c1c(N)sc(-c2ccccc2)c1-c1cccc(C(F)(F)F)c1 | > 10 | 13.2 | 83.6 |
| Nc1scc(-c2cccc(C(F)(F)F)c2)c1C(=O)c1ccccc1 | 15.8 | 76.8 | 61.1 |
| Nc1sc(Br)c(-c2cccc(C(F)(F)F)c2)c1C(=O)c1ccccc1 | > 10 | 53.5 | 47.5 |
| CC(=O)c1cccc(-c2sc(N)c(C(=O)c3ccccc3)c2-c2cccc(C(F)(F)F)c2)c1 | > 10 | 18.5 | 33.1 |
| CCOC(=O)c1c(N)sc(-c2ccc(Cl)cc2)c1-c1cccc(C(F)(F)F)c1 | 6.6 | 57 | 58.4 |
| CCOC(=O)c1c(N)sc(-c2ccc(C(F)(F)F)cc2)c1-c1cccc(C(F)(F)F)c1 | > 10 | 14.8 | 48.5 |
| Nc1sc(-c2ccccc2)c(-c2cccc(C(F)(F)F)c2)c1C(=O)c1ccccc1 | 2.3 | 18.1 | 82.4 |
| CC(=O)c1ccc(-c2sc(N)c(C(=O)c3ccccc3)c2-c2cccc(C(F)(F)F)c2)cc1 | > 10 | 4.8 | 25.6 |
| CCOC(=O)c1c(-c2cccc(C(F)(F)F)c2)csc1N | 9.4 | 7.8 | 93 |
| CCOC(=O)c1c(N)sc(-c2ccc(C(C)=O)cc2)c1-c1cccc(C(F)(F)F)c1 | > 10 | 28.5 | 64.6 |
| Nc1sc(-c2ccc(Cl)cc2)c(-c2cccc(C(F)(F)F)c2)c1C(=O)c1ccccc1 | > 10 | 22.5 | 59.1 |
